Laboratory results from publication PMC7066653 (ACS Omega, 2020).
Converted amounts (≈) assume the structure as drawn.

Tests used:
[1] = 9 (b3); cited from earlier work
[2] = Aqueous solubility of ATXP and ATX at 25 °C, by HPLC; type: physicochemical; conditions: for solubility at 1 h: 25 °C, thermodynamic from solid
Summary of the method: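 Excess solid was added to 1 mL of ultrapure water, 0.9% NaCl (pH 7.4) or PBS (pH 7.4) and held at 25 °C. Samples were taken at 1, 24 and 48 h, filtered (0.22 μm) and quantified by HPLC (C18; 75% methanol/water with 1% TFA; 1 mL/min; 350 nm). Experiments were repeated three times and reported as mean ± SD.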

[3] = test system: focal cerebral ischemia-reperfusion injury (MCAO); assay: Neurological deficit; type: in vivo, Sprague-Dawley rats; conditions: edaravone 6 mg/kg iv, single dose, P = 0.4298
[4] = test system: focal cerebral ischemia-reperfusion injury (MCAO); parameters: species or system Sprague-Dawley rats; conditions: rat, in vivo

In the case of COc1ccc(-c2cc(=S)ss2)cc1 [ATT, Anethol trithione], the water solubility [1] is given as 0.38 µg/mL (≈ 1.58 µM).

For Oc1ccc(-c2cc(=S)ss2)cc1 [ATX, 5-(4-hydroxyphenyl)-3H-1,2-dithiole3-thione], the solubility at 1 h ([2]; 0.9% NaCl solution, pH 7.4, saline or isotonic) was under 0.8 µg/mL, the solubility at 1 h ([2]; PBS, pH 7.4, aqueous buffer) was under 0.8 µg/mL and the solubility at 1 h ([2]; ultrapure water, water) was 0.8 ± 0.02 µg/mL (≈ 3.53 µM).

With CC1=NN(c2ccccc2)C(=O)C1 [edaravone] the “neurological deficit score, 24 h vs 0 h after reperfusion” value [3] was “did not exhibit increased neurological scores”, the “infarct volume vs vehicle” value [4] was “significant reductions in infarct volume” and the “solubility in saline, in words” value ([2]; saline (0.9%)) was “freely soluble”.
